Beta apoptosis = blocks beta cell apoptosis | INS-1E cytokine-induced death, ATP luminescence, 48 h; percent of positive-control rescue, neutral wells zero | protection from apoptosis, % (test concentration not listed) | 300,000 tested, 0.8% active;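 active = Every replicate reaches about 75%, or at least half do and their mean reaches it too, limit read from the data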;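 note: 0% = cytokine-treated negative control wells and 100% = positive control rescue; higher means more ATP so stronger rescue from cytokine killing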
SKKanGAS inh = inhibitors of SKKanGAS S. pyogenes growth in kanamycin (SK-promoter or general growth effect); BacTiter-Glo, 6 h; inhibition, % at 7.5 µM; 300,000 tested, 1.3% active; AID 1662;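 active = mean replicate score, as percent of positive control median, at least 50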;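 note: strain carries kanamycin resistance gene driven by streptokinase promoter and grows in 40 µg/ml kanamycin; loss of luminescence reflects streptokinase promoter inhibition or plain growth inhibition; 0% = median of DMSO wells and 100% = positive control at its reference dose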
Mdm2-MdmX inh = human Mdm2/MdmX binding inhibition. O15151+Q00987. SaOS-2 split-luciferase Mdm2/MdmX complementation, luminescence. inhibition, % at 8 µM. 330,000 tested, 3% active;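 active = inhibition of at least 50% at 8 µM in the primary screen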
Lmaj promast = reduces viability of Leishmania major promastigotes; 200,000 tested, 9% active; inhibition, % at 10 µM; resazurin fluorescence viability; AID 1063; in the data active = inhibition above about 50%;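 note: promastigotes grown with compound for 44 hours at 28 °C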
CSC inhib = blocks cancer stem cells; 300,000 tested, 1.1% active; cancer stem cell-like cells viability, luminescence; inhibition, % at 7.5 µM; in the data active = inhibition above about 75%; tested in HMLE shEcad cells
T cruzi repl = T. cruzi replication inhibition. T. cruzi beta-gal in NIH3T3, luminescence, 90 h. inhibition, % (no concentration beside the values). 300,000 tested, 1.4% active. AID 1885;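 active = mean inhibition across valid replicates above about 55%, limit read from the data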;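 note: signal also drops with host cell toxicity which is not excluded here; 0% = plate median of DMSO wells and 100% = zero luminescence signal; higher percent means less beta-gal luminescence so fewer parasites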
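assay system = mouse NIH/3T3 fibroblasts infected with β-gal-expressing T. cruzi Tulahuen C4 | input = 5,000 NIH/3T3 host cells per well | buffer or medium = DMEM plus 2% FBS | timing = 3 h host attachment, then at least 90 h co-culture | measured by = GalScreen luminescence, 60 min | evaluation = luminescence reflecting intracellular parasite burden, expressed as percent inhibition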
Active calls of the source: *; . = no result shown. A selection: hits, their analogues and other compounds. The true share with any hit is near 9.4%.

SMILES | Beta apoptosis | SKKanGAS inh | Mdm2-MdmX inh | Lmaj promast | CSC inhib | T cruzi repl
COc1cccc(-c2cc(C(=O)Nc3cc(OC)c(OC)c(OC)c3)no2)c1 | 3 | . | 49 | 51* | 43 | 4
O=C(N/N=C/C=C/c1cccc([N+](=O)[O-])c1)C(O)c1ccccc1 (stereo unspecified) | 0 | 1 | -3 | -9 | -12 | -7
COc1cc(/C=C2/NC(=O)N(Cc3ccccc3F)C2=O)ccc1Oc1ccc([N+](=O)[O-])cn1 | 3 | 12 | 14 | 80* | -6 | 17
CCOC(=O)N1CCN(C(=O)c2cc3n(n2)C(C(F)(F)F)CC(c2ccc4c(c2)OCO4)N3)CC1 (stereo unspecified) | . | 54* | -11 | . | -9 | -6
COc1ccc(NC(=O)Nc2ccc3c(c2)C(=O)N([C@@H](C)CO)C[C@@H](C)[C@@H](CN(C)S(=O)(=O)c2cn(C)cn2)O3)cc1 | . | . | 14 | . | . | .
Cc1[nH]c(=S)c(C#N)c2c1CCCC2 | -8 | 2 | -9 | 1 | -5 | 0
CCN(CC)C(=S)SCC(=O)c1ccc(F)cc1 | . | -2 | -219 | 78* | 8 | -16
COc1ccc(NC(=O)C2(c3ccc(NC(=O)c4ccc(C)cc4)cc3)CCCC2)cc1 | -7 | -1 | 9 | -7 | -2 | 1
O=C(Cc1ccccc1)NCC(=O)OCC(=O)c1ccc(Cl)cc1 | . | -2 | 1 | . | -10 | -12
CS(=O)(=O)Cc1nc2ccccc2oc1=O | . | -2 | 30 | 100* | 4 | -5
CCCCNC(=O)c1ccc(N2CCC3(CC2)OCCO3)c([N+](=O)[O-])c1 | -1 | -7 | 26 | 59* | 3 | -7
Cc1nc2ccccn2c1CN(C)C(=O)C1CCC(=O)N(Cc2cccc(F)c2)C1 (stereo unspecified) | -10 | -6 | 18 | . | -4 | -5
COC(=O)NNC(=O)Cc1cccc2ccccc12 | 2 | 0 | 0 | -6 | 5 | -9
COc1cccc(NC(=O)CN(C)C(=O)c2cccc(S(=O)(=O)N3CC4(C)CC3CC(C)(C)C4)c2)c1 (stereo unspecified) | -9 | . | 18 | . | 2 | .
O=P(OC1CCCCC1)(OC1CCCCC1)C(O)c1ccc(Cl)cc1Cl (stereo unspecified) | 0 | 12 | 4 | 52* | . | 33
CC(=O)c1ccc(NC(=O)c2ccc([N+](=O)[O-])o2)cc1 | -8 | 9 | 12 | . | 80* | 6
CC1(C)C[C@H]2C3=CCC4[C@@]5(C)CC[C@H](O[C@@H]6O[C@H](C(=O)O)[C@@H](O)[C@H](O)[C@H]6O)[C@@](C)(CO)C5CC[C@@]4(C)[C@]3(C)C[C@H](O)[C@@]2(CO)[C@@H](O)[C@@H]1O (stereo partly specified) | -4 | . | 7 | . | -7 | .
N#C/C(=C\c1cccc2ccccc12)c1nn(-c2ccccc2)c(N)c1C#N | 36 | 18 | 33 | 32 | 30 | 39
Cc1ccc(S(=O)(=O)N(C)C)cc1NC(=O)CSc1ncc(C(F)(F)F)cc1Cl | 1 | -1 | -3 | 61* | -8 | 24
CCOc1ncccc1C(=O)OCC(=O)Nc1cc(C(C)(C)C)ccc1OC | -4 | . | 2 | . | -4 | .
Cc1cccc(Cc2cnc(NC(=O)c3ccc(C)o3)s2)c1 | -3 | 77* | -97 | -1 | -2 | -33
O=C(COC(=O)Cc1ccccc1F)NNC(=O)c1ccc([N+](=O)[O-])cc1 | -3 | -1 | 16 | . | -9 | -11
CN1CCN(NC(=O)Nc2cc(Cl)cc(Cl)c2)CC1 | 4 | 88* | 20 | . | 11 | 50
S=C(NCCCN1CCOCC1)Nc1ccc(Cl)c(Cl)c1 | -4 | 2 | 7 | 95* | -7 | -9
Cc1ccc(CNC(=O)CCC2CCCN(Cc3cccc4ncccc34)C2)o1 (stereo unspecified) | -9 | -7 | 10 | 2 | 0 | 66*
SMILES | Beta apoptosis | SKKanGAS inh | Mdm2-MdmX inh | Lmaj promast | CSC inhib | T cruzi repl
O=C(CSC1=Nc2ccccc2C2CC=NN12)Nc1ccc2c(c1)OCO2 (stereo unspecified) | . | . | . | 55* | . | .
CCOC(=O)C1CCN(CC(O)COCc2ccc3c(c2)OCO3)CC1 (stereo unspecified) | 0 | 4 | 28 | 86* | . | 15
Cc1c(NC(=O)Nc2ccc(Cl)cc2)c(=O)n(-c2ccccc2)n1C | . | -10 | -25 | 4 | . | 10
COCCCNC(=S)N(Cc1cccnc1)Cc1ccc(OC)c(OC)c1 | -9 | -2 | 11 | 89* | 3 | 6
Cc1cc(C)c(S(=O)(=O)Nc2cc(SCC(=O)O)c(O)c3ccccc23)cc1C | 0 | 7 | . | 99* | 2 | -8
O=C(c1cc2n(n1)C(C(F)(F)F)CC(c1ccco1)N2)N1CCN(c2ccccn2)CC1 (stereo unspecified) | -7 | 8 | 3 | -1 | 38 | 7
CC1CN(CCCCOc2cccc(Oc3ccccc3)c2)CC(C)O1 (stereo unspecified) | -2 | 0 | 9 | -4 | 195* | 56*
Cc1sc2nc(CSc3ccccc3)nc(N3CCC(C(N)=O)CC3)c2c1C | 0 | 0 | -2 | 70* | 20 | 19
O=C(CCSc1ccc(Cl)c(Cl)c1)NC12CC3CC(CC(C3)C1)C2 | 2 | 65* | -19 | 3 | 13 | 29
OCc1nc2ccccc2n1CCCCOc1ccccc1 | 2 | -9 | 13 | . | -1 | 7
COc1ccc(CCNC(=O)CSc2nnc3ccc(-c4ccccn4)nn23)cc1OC | 5 | -3 | 19 | . | -2 | 0
Cc1ccc(S(=O)(=O)/N=C(/Nc2ccc(F)cc2F)c2ccccc2)cc1 | -1 | -3 | 1 | . | -11 | 10
O=C(Nc1nc2c(F)cc(F)cc2s1)C1CCN(C(=O)c2ccc(F)cc2)CC1 | 0 | 7 | -21 | . | -5 | 14
COC(=O)c1ccc(Cn2c(O)c(N=NC(N)=S)c3ccccc32)o1 | -3 | 11 | -9 | . | -11 | 14
CCOC(=O)c1cc2occc2n1CC(=O)N1CCCc2ccccc21 | 0 | -2 | 15 | 32 | -14 | 9
CCc1cc2cc3c(cc2nc1SCC(=O)N1CCN(C(=O)c2ccco2)CC1)OCO3 | -15 | 0 | 10 | 84* | 7 | 18
COc1cccc(OCC(O)CN2CCN(CCN3C(=O)c4cccc5cccc(c45)C3=O)CC2)c1 (stereo unspecified) | 17 | 10 | -11 | 100* | 23 | 70*
CN1/C(=C\C(=S)NC(=O)c2ccccc2Cl)C(C)(C)c2ccccc21 | 100* | 5 | -5 | 45 | 57 | 42
COc1ccc(C2CC(c3ccccc3)=NN2c2ccc(N)cc2)cc1 (stereo unspecified) | 7 | -6 | 28 | 8 | 5 | -1
CCCNS(=O)(=O)c1ccc(OCC(=O)N2CCCC2)cc1 | 2 | -5 | 4 | -6 | -7 | 5
CN1/C(=C\C(=O)c2cccs2)C(C)(C)c2ccccc21 | -2 | -4 | -36 | 22 | 3 | 14
Cc1ccc(-c2nc3ccccc3[nH]2)cc1NC(=O)c1ccco1 | 1 | -3 | 4 | 12 | -17 | 13
COc1ccc2[nH]c(=O)c(CN(Cc3nnnn3Cc3ccco3)C3CCCCC3)cc2c1 | -1 | -11 | -4 | 28 | 5 | 7
O=[N+]([O-])c1cncc([N+](=O)[O-])c1Nc1ccccc1Cl | -10 | 8 | 31 | 80* | -13 | 16

Source: PubChem (several laboratories)
